Source: ChEMBL document CHEMBL4689842, “EUbOPEN Chemogenomics Library wave 1” (2021)
Values joined by “and” are separate entries in the source; they are usually repeats but may differ in a detail not shown here. Identical values can stand only once.

Test system: Fibroblast
Experiment: Multiplex assay against human fibroblast
Assay type: toxicity, cell-based
Summary of the method: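 Tubulin, mitochondrial-mass and membrane-permeability phenotypes are per cents of healthy-nucleus cells. Cells were gated by CellPathfinder machine learning into Hoechst high-intensity objects or normal cells, normal cells into healthy, pyknosed or fragmented nuclei, and pyknosed cells into mitotic or apoptotic. Before that, live cells stained at seeding with Hoechst33342, BioTracker Green Microtubule Cytoskeleton Dye, MitoTracker Red and Annexin V Alexa Fluor 680 were imaged on a CQ1 microscope at 37°C and 5% CO2 after compound addition.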

[1] = 12 h, 1 µM, compound concentration 1 uM, replicate 1
[2] = 12 h, 1 µM, compound concentration 1 uM, replicate 2
[3] = 12 h, 10 µM, compound concentration 10 uM, replicate 1
[4] = 12 h, 10 µM, compound concentration 10 uM, replicate 2
[5] = 24 h, 1 µM, compound concentration 1 uM, replicate 1
[6] = 24 h, 1 µM, compound concentration 1 uM, replicate 2
[7] = 24 h, 10 µM, compound concentration 10 uM, replicate 1
[8] = 24 h, 10 µM, compound concentration 10 uM, replicate 2
[9] = 48 h, 1 µM, compound concentration 1 uM, replicate 1
[10] = 48 h, 1 µM, compound concentration 1 uM, replicate 2
[11] = 48 h, 10 µM, compound concentration 10 uM, replicate 1
[12] = 48 h, 10 µM, compound concentration 10 uM, replicate 2

SMILES: CCN1CCN(Cc2ccc(Nc3ncc(F)c(-c4cc(F)c5nc(C)n(C(C)C)c5c4)n3)nc2)CC1.CS(=O)(=O)O
- Population Apoptotic (%) [1]: 75%
- Population Fragmented Nuclei (%) [1]: 39%
- Population Healthy Nuclei (%) [1]: 40%
- Population Hoechst High Intensity Objects (%) [1]: 15%
- Population Membrane Permeable-Phenotype (%) [1]: 17%
- Population Mitochondria Different-Phenotype (%) [1]: 21%
- Population Mitotic Cells (%) [1]: 25%
- Population Normal (%) [1]: 84%
- Population Pyknosed Nuclei (%) [1]: 20%
- Population Tubulin-Different-Phenotype (%) [1]: 57%
- Total Cell Count [1]: 187
- Population Apoptotic (%) [2]: 40%
- Population Fragmented Nuclei (%) [2]: 17%
- Population Healthy Nuclei (%) [2]: 67%
- Population Hoechst High Intensity Objects (%) [2]: 6%
- Population Membrane Permeable-Phenotype (%) [2]: 8%
- Population Mitochondria Different-Phenotype (%) [2]: 91%
- Population Mitotic Cells (%) [2]: 60%
- Population Normal (%) [2]: 93%
- Population Pyknosed Nuclei (%) [2]: 14%
- Population Tubulin-Different-Phenotype (%) [2]: 97%
- Total Cell Count [2]: 73
- Population Apoptotic (%) [3]: 63%
- Population Fragmented Nuclei (%) [3]: 40%
- Population Healthy Nuclei (%) [3]: 13%
- Population Hoechst High Intensity Objects (%) [3]: 17%
- Population Membrane Permeable-Phenotype (%) [3]: 52%
- Population Mitochondria Different-Phenotype (%) [3]: 5%
- Population Mitotic Cells (%) [3]: 36%
- Population Normal (%) [3]: 82%
- Population Pyknosed Nuclei (%) [3]: 46%
- Population Tubulin-Different-Phenotype (%) [3]: 47%
- Total Cell Count [3]: 158
- Population Apoptotic (%) [4]: 83%
- Population Fragmented Nuclei (%) [4]: 32%
- Population Healthy Nuclei (%) [4]: 22%
- Population Hoechst High Intensity Objects (%) [4]: 9%
- Population Membrane Permeable-Phenotype (%) [4]: 88%
- Population Mitochondria Different-Phenotype (%) [4]: 94%
- Population Mitotic Cells (%) [4]: 16%
- Population Normal (%) [4]: 90%
- Population Pyknosed Nuclei (%) [4]: 45%
- Population Tubulin-Different-Phenotype (%) [4]: 100%
- Total Cell Count [4]: 88
- Population Apoptotic (%) [5]: 44%
- Population Fragmented Nuclei (%) [5]: 39%
- Population Healthy Nuclei (%) [5]: 45%
- Population Hoechst High Intensity Objects (%) [5]: 21%
- Population Membrane Permeable-Phenotype (%) [5]: 15%
- Population Mitochondria Different-Phenotype (%) [5]: 8%
- Population Mitotic Cells (%) [5]: 55%
- Population Normal (%) [5]: 78%
- Population Pyknosed Nuclei (%) [5]: 15%
- Population Tubulin-Different-Phenotype (%) [5]: 69%
- Total Cell Count [5]: 240
- Population Apoptotic (%) [6]: 58%
- Population Fragmented Nuclei (%) [6]: 20%
- Population Healthy Nuclei (%) [6]: 61%
- Population Hoechst High Intensity Objects (%) [6]: 10%
- Population Membrane Permeable-Phenotype (%) [6]: 21%
- Population Mitochondria Different-Phenotype (%) [6]: 85%
- Population Mitotic Cells (%) [6]: 41%
- Population Normal (%) [6]: 89%
- Population Pyknosed Nuclei (%) [6]: 17%
- Population Tubulin-Different-Phenotype (%) [6]: 87%
- Total Cell Count [6]: 75
- Population Apoptotic (%) [7]: 80%
- Population Fragmented Nuclei (%) [7]: 45%
- Population Healthy Nuclei (%) [7]: 16%
- Population Hoechst High Intensity Objects (%) [7]: 25%
- Population Membrane Permeable-Phenotype (%) [7]: 46%
- Population Mitochondria Different-Phenotype (%) [7]: 0%
- Population Mitotic Cells (%) [7]: 20%
- Population Normal (%) [7]: 74%
- Population Pyknosed Nuclei (%) [7]: 38%
- Population Tubulin-Different-Phenotype (%) [7]: 53%
- Total Cell Count [7]: 122
- Population Apoptotic (%) [8]: 97%
- Population Fragmented Nuclei (%) [8]: 27%
- Population Healthy Nuclei (%) [8]: 13%
- Population Hoechst High Intensity Objects (%) [8]: 20%
- Population Membrane Permeable-Phenotype (%) [8]: 100%
- Population Mitochondria Different-Phenotype (%) [8]: 87%
- Population Mitotic Cells (%) [8]: 2%
- Population Normal (%) [8]: 79%
- Population Pyknosed Nuclei (%) [8]: 59%
- Population Tubulin-Different-Phenotype (%) [8]: 100%
- Total Cell Count [8]: 74
- Population Apoptotic (%) [9]: 56%
- Population Fragmented Nuclei (%) [9]: 43%
- Population Healthy Nuclei (%) [9]: 41%
- Population Hoechst High Intensity Objects (%) [9]: 37%
- Population Membrane Permeable-Phenotype (%) [9]: 6%
- Population Mitochondria Different-Phenotype (%) [9]: 12%
- Population Mitotic Cells (%) [9]: 43%
- Population Normal (%) [9]: 62%
- Population Pyknosed Nuclei (%) [9]: 15%
- Population Tubulin-Different-Phenotype (%) [9]: 69%
- Total Cell Count [9]: 246
- Population Apoptotic (%) [10]: 75%
- Population Fragmented Nuclei (%) [10]: 53%
- Population Healthy Nuclei (%) [10]: 43%
- Population Hoechst High Intensity Objects (%) [10]: 16%
- Population Membrane Permeable-Phenotype (%) [10]: 10%
- Population Mitochondria Different-Phenotype (%) [10]: 5%
- Population Mitotic Cells (%) [10]: 25%
- Population Normal (%) [10]: 83%
- Population Pyknosed Nuclei (%) [10]: 2%
- Population Tubulin-Different-Phenotype (%) [10]: 61%
- Total Cell Count [10]: 199
- Population Apoptotic (%) [11]: 100%
- Population Fragmented Nuclei (%) [11]: 69%
- Population Healthy Nuclei (%) [11]: 20%
- Population Hoechst High Intensity Objects (%) [11]: 33%
- Population Membrane Permeable-Phenotype (%) [11]: 41%
- Population Mitochondria Different-Phenotype (%) [11]: 5%
- Population Mitotic Cells (%) [11]: 0%
- Population Normal (%) [11]: 66%
- Population Pyknosed Nuclei (%) [11]: 9%
- Population Tubulin-Different-Phenotype (%) [11]: 76%
- Total Cell Count [11]: 123
- Population Apoptotic (%) [12]: 77%
- Population Fragmented Nuclei (%) [12]: 35%
- Population Healthy Nuclei (%) [12]: 50%
- Population Hoechst High Intensity Objects (%) [12]: 53%
- Population Membrane Permeable-Phenotype (%) [12]: 23%
- Population Mitochondria Different-Phenotype (%) [12]: 38%
- Population Mitotic Cells (%) [12]: 22%
- Population Normal (%) [12]: 46%
- Population Pyknosed Nuclei (%) [12]: 13%
- Population Tubulin-Different-Phenotype (%) [12]: 52%
- Total Cell Count [12]: 145

SMILES: Cl.O=C(c1ccc(Nc2nccc(-c3cc4ccccc4s3)n2)cc1)N1CCC(N2CCCC2)CC1
- Population Apoptotic (%) [1]: 84%
- Population Fragmented Nuclei (%) [1]: 42%
- Population Healthy Nuclei (%) [1]: 48%
- Population Hoechst High Intensity Objects (%) [1]: 21%
- Population Membrane Permeable-Phenotype (%) [1]: 4%
- Population Mitochondria Different-Phenotype (%) [1]: 10%
- Population Mitotic Cells (%) [1]: 15%
- Population Normal (%) [1]: 78%
- Population Pyknosed Nuclei (%) [1]: 9%
- Population Tubulin-Different-Phenotype (%) [1]: 14%
- Total Cell Count [1]: 260
- Population Apoptotic (%) [2]: 55%
- Population Fragmented Nuclei (%) [2]: 53%
- Population Healthy Nuclei (%) [2]: 32%
- Population Hoechst High Intensity Objects (%) [2]: 36%
- Population Membrane Permeable-Phenotype (%) [2]: 0%
- Population Mitochondria Different-Phenotype (%) [2]: 9%
- Population Mitotic Cells (%) [2]: 44%
- Population Normal (%) [2]: 63%
- Population Pyknosed Nuclei (%) [2]: 13%
- Total Cell Count [2]: 102
- Population Apoptotic (%) [3]: 73% and 44%
- Population Fragmented Nuclei (%) [3]: 31% and 33%
- Population Healthy Nuclei (%) [3]: 16% and 12%
- Population Hoechst High Intensity Objects (%) [3]: 19% and 12%
- Population Mitochondria Different-Phenotype (%) [3]: 26% and 36%
- Population Mitotic Cells (%) [3]: 26% and 55%
- Population Normal (%) [3]: 80% and 87%
- Population Pyknosed Nuclei (%) [3]: 52% and 53%
- Population Tubulin-Different-Phenotype (%) [3]: 66% and 53%
- Total Cell Count [3]: 115 and 265
- Population Apoptotic (%) [4]: 93% and 82%
- Population Fragmented Nuclei (%) [4]: 35% and 54%
- Population Healthy Nuclei (%) [4]: 7% and 10%
- Population Hoechst High Intensity Objects (%) [4]: 21% and 38%
- Population Membrane Permeable-Phenotype (%) [4]: 50% and 42%
- Population Mitochondria Different-Phenotype (%) [4]: 100% and 57%
- Population Mitotic Cells (%) [4]: 6% and 17%
- Population Normal (%) [4]: 78% and 61%
- Population Pyknosed Nuclei (%) [4]: 57% and 34%
- Population Tubulin-Different-Phenotype (%) [4]: 100% and 57%
- Total Cell Count [4]: 73 and 108
- Population Apoptotic (%) [5]: 76%
- Population Fragmented Nuclei (%) [5]: 44%
- Population Healthy Nuclei (%) [5]: 47%
- Population Hoechst High Intensity Objects (%) [5]: 23%
- Population Membrane Permeable-Phenotype (%) [5]: 4%
- Population Mitochondria Different-Phenotype (%) [5]: 3%
- Population Mitotic Cells (%) [5]: 23%
- Population Normal (%) [5]: 76%
- Population Pyknosed Nuclei (%) [5]: 8%
- Population Tubulin-Different-Phenotype (%) [5]: 10%
- Total Cell Count [5]: 340
- Population Apoptotic (%) [6]: 0%
- Population Fragmented Nuclei (%) [6]: 60%
- Population Healthy Nuclei (%) [6]: 34%
- Population Hoechst High Intensity Objects (%) [6]: 32%
- Population Membrane Permeable-Phenotype (%) [6]: 8%
- Population Mitochondria Different-Phenotype (%) [6]: 20%
- Population Mitotic Cells (%) [6]: 100%
- Population Normal (%) [6]: 67%
- Population Pyknosed Nuclei (%) [6]: 5%
- Population Tubulin-Different-Phenotype (%) [6]: 32%
- Total Cell Count [6]: 108
- Population Apoptotic (%) [7]: 71%
- Population Fragmented Nuclei (%) [7]: 43% and 48%
- Population Hoechst High Intensity Objects (%) [7]: 16% and 20%
- Population Membrane Permeable-Phenotype (%) [7]: 33% and 14%
- Population Mitochondria Different-Phenotype (%) [7]: 22% and 14%
- Population Mitotic Cells (%) [7]: 28%
- Population Normal (%) [7]: 83% and 79%
- Population Pyknosed Nuclei (%) [7]: 46% and 48%
- Population Tubulin-Different-Phenotype (%) [7]: 66% and 71%
- Total Cell Count [7]: 112 and 297
- Population Apoptotic (%) [8]: 88% and 100%
- Population Fragmented Nuclei (%) [8]: 66% and 26%
- Population Hoechst High Intensity Objects (%) [8]: 45% and 31%
- Population Membrane Permeable-Phenotype (%) [8]: 50% and 100%
- Population Mitotic Cells (%) [8]: 11% and 0%
- Population Normal (%) [8]: 54% and 68%
- Population Pyknosed Nuclei (%) [8]: 29% and 58%
- Population Tubulin-Different-Phenotype (%) [8]: 50% and 87%
- Total Cell Count [8]: 105 and 76
- Population Apoptotic (%) [11]: 91%
- Population Fragmented Nuclei (%) [11]: 55%
- Population Healthy Nuclei (%) [11]: 24%
- Population Hoechst High Intensity Objects (%) [11]: 49%
- Population Membrane Permeable-Phenotype (%) [11]: 33%
- Population Mitochondria Different-Phenotype (%) [11]: 33%
- Population Mitotic Cells (%) [11]: 8%
- Population Normal (%) [11]: 50%
- Population Pyknosed Nuclei (%) [11]: 19%
- Population Tubulin-Different-Phenotype (%) [11]: 66%
- Total Cell Count [11]: 120
- Population Apoptotic (%) [12]: 50%
- Population Fragmented Nuclei (%) [12]: 78%
- Population Healthy Nuclei (%) [12]: 17%
- Population Hoechst High Intensity Objects (%) [12]: 50%
- Population Membrane Permeable-Phenotype (%) [12]: 62%
- Population Mitochondria Different-Phenotype (%) [12]: 12%
- Population Mitotic Cells (%) [12]: 50%
- Population Normal (%) [12]: 49%
- Population Pyknosed Nuclei (%) [12]: 4%
- Population Tubulin-Different-Phenotype (%) [12]: 62%
- Total Cell Count [12]: 93
